Beta apoptosis: beta cell apoptosis inhibition | 300,000 compounds, 0.8% hits | INS-1E cytokine-induced death, ATP luminescence, 48 h; percent of positive-control rescue, neutral wells zero | AID 435005 | protection from apoptosis, % (no concentration beside the values);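 active = Every replicate reaches about 75%, or at least half do and their mean reaches it too, limit read from the data; inconclusive = At least half of replicates reach the limit but their mean does not; inactive = Under half of replicates reach the limit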;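 also: 0% = cytokine-treated negative control wells and 100% = positive control rescue; higher means more ATP so stronger rescue from cytokine killing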
T cruzi repl: T. cruzi replication inhibition; T. cruzi beta-gal in NIH3T3, luminescence, 90 h; inhibition, % (concentration not given with the values); 300,000 compounds, 1.4% hits;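 active = mean inhibition across valid replicates above about 55%, limit read from the data; inconclusive = mean below that limit but half or more replicates reach it; inactive = mean below it, under half of replicates reach it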;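 also: signal also drops with host cell toxicity which is not excluded here; 0% = plate median of DMSO wells and 100% = zero luminescence signal; higher percent means less beta-gal luminescence so fewer parasites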
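Material: NIH/3T3 host cells with β-galactosidase reporter T. cruzi; Input: 5,000 host fibroblasts per well; Medium: DMEM, 2% fetal bovine serum; Compound: 50 nL DMSO compound solution per well; Schedule: 3 h host attachment, then at least 90 h co-culture; Detection: luminescent β-galactosidase signal after 60 min lysis.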
CSC inhib: cancer stem cell inhibition. cancer stem cell-like cells viability, luminescence. inhibition, % at 7.5 µM. 300,000 compounds, 1.1% hits; in the data active = inhibition above about 75%; inconclusive = no clear call, values can overlap the other calls; tested in HMLE shEcad cells
Mdm2 MdmX PPI: human Mdm2/MdmX binding inhibition; inhibition, % at 8 µM; SaOS-2 split-luciferase Mdm2/MdmX complementation, luminescence; 330,000 compounds, 3% hits;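 active = inhibition of at least 50% at 8 µM in the primary screen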
SKKanGAS inh: SKKanGAS growth inhibition. S. pyogenes SKKanGAS, kanamycin growth, BacTiter-Glo, 6 h. inhibition, % at 7.5 µM. 300,000 compounds, 1.3% hits;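 active = mean replicate score, as percent of positive control median, at least 50; inconclusive = mean below 50 but one replicate at or above 50; inactive = mean and every replicate below 50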;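 also: strain carries kanamycin resistance gene driven by streptokinase promoter and grows in 40 µg/ml kanamycin; loss of luminescence reflects streptokinase promoter inhibition or plain growth inhibition; 0% = median of DMSO wells and 100% = positive control at its reference dose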
L major viab: inhibitors of Leishmania major promastigote growth. Leishmania major promastigotes, resazurin fluorescence viability. inhibition, % at 10 µM. 200,000 compounds, 9% hits; in the data active = inhibition above about 50%;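 also: promastigotes grown with compound for 44 hours at 28 °C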
The depositor's hits bear a star; ? = inconclusive; . = no result shown. Hits are enriched below; roughly 9.4% of the tested compounds scored in any of these assays.

SMILES	Beta apoptosis	T cruzi repl	CSC inhib	Mdm2 MdmX PPI	SKKanGAS inh	L major viab
CN1CCc2nc3sc(C(=O)C45CC6CC(CC(C6)C4)C5)c(N)c3cc2C1	8	.	60	18	.	96*
COc1ccc2c(=O)c3c(=O)n(Cc4ccco4)c(-c4ccc(C)cc4)nc3oc2c1	11	9	-15	3	13	59*
CCOC(=O)C1CCCN(CCCc2ccccc2)C1 (stereo unspecified)	4	28	1	-15	-4	51*
Cc1ccc(-c2c[n+](CC(=O)c3ccc(Br)cc3)c3n2CCCCC3)cc1	57	74*	-8	30	-6	100*
NC(=O)C1CCN(C(=O)c2cccc(S(=O)(=O)N3CCc4ccccc4C3)c2)CC1	.	4	-6	8	-2	0
Cc1cccc(N2CCc3c2nc2ccc(Br)cc2c3N)c1	28	39	56	9	10	100*
CCOC(=O)N1CCC(N2CCCC(C(=O)c3cc(F)ccc3OC)C2)CC1 (stereo unspecified)	8	59*	5	6	0	82*
COC(=O)c1nn(-c2ccc3c(c2)OCO3)cc1O	-8	-5	5	-18	-9	-6
CC1CC(C)(C)NC(=S)N1CC(=O)NCc1ccccc1Cl (stereo unspecified)	-3	-22	11	-20	-5	77*
CCOc1ccccc1NC(=O)c1cccc(NC(=O)C2CCCC2)c1	-1	-7	1	-7	7	.
Cc1ccc(NCCC(=O)c2cccc([N+](=O)[O-])c2)c(C)c1	-11	3	7	30	0	97*
Nc1nonc1C(=O)NCCN=Cc1cc(Cc2ccccc2)cc(Br)c1O	-3	-28	.	22	52*	-7
CCOC(=O)N1CCC(N2CCN(S(=O)(=O)c3ccc4ccccc4c3)CC2)CC1	3	19	-2	3	-2	98*
Cc1ccc(-c2noc(CCCC(=O)NCC3CCCO3)n2)cc1 (stereo unspecified)	-2	-6	.	-4	-3	.
CC1CCN(C(=O)c2ccc3c(c2NCCO)C(=O)c2ccccc2C3=O)CC1	15	23	10	42	12	37
O=C1CS/C(=N/N=C/c2ccco2)N1Cc1ccc(F)cc1	-5	10	-5	23	-2	.
CCN(CC)CCNC(=O)c1ccc(Cl)c(S(=O)(=O)Nc2ccc(Cl)cc2)c1	.	-10	5	28	6	34
CCn1c(SCc2ccccc2Cl)nc2ccccc21	-2	14	7	-19	74*	10
CN1CCN(S(=O)(=O)c2ccc3ccccc3c2)CC1	-3	-13	-9	-2	-2	4
OCCC1CN(Cc2cc(F)ccc2F)CCN1CCCc1ccccc1 (stereo unspecified)	-3	18	24	9	0	.
CC(=O)c1ccc(S(=O)(=O)N(C)CC(=O)NCC2CCCCC2)cc1	.	-17	-7	10	0	.
Cc1cc(C)c(C(=O)CSc2n[nH]c(-c3ccncc3)n2)c(C)c1	-2	3	7	14	-6	97*
O=C(/C=C/c1ccc([N+](=O)[O-])cc1)c1ccco1	.	-4	0	10	-4	.
Cc1cccc(C2(c3cccc(C)c3)OC(=O)c3ccccc32)c1	124*	-9	25	44	40	-2
CN(C)N1C(N)=C(C#N)C(c2cccs2)C2=C1CC(C)(C)CC2=O (stereo unspecified)	.	2	-9	-1	0	9
SMILES	Beta apoptosis	T cruzi repl	CSC inhib	Mdm2 MdmX PPI	SKKanGAS inh	L major viab
O=c1c2ccccc2c(C=Nc2ccc(O)cc2)c(O)n1-c1nccs1	7	-10	-2	-3	12	.
COc1ccc(C2CC(c3ccccc3)=NN2C(=O)COC(=O)c2nc3nc(C)cc(C)n3n2)cc1 (stereo unspecified)	-3	70*	-26	-6	12	12
Cn1c(NCc2cccc(Br)c2)nc2ccccc21	-2	-26	1	10	-2	61*
Cc1cc(C(=O)NCC(=O)OC(C(=O)Nc2cc(C(F)(F)F)ccc2Cl)c2ccccc2)ccc1[N+](=O)[O-] (stereo unspecified)	-3	5	3	-1	53*	39
Cc1c(N2C(=O)/C(=C\c3ccccc3O)SC2=S)c(=O)n(-c2ccccc2)n1C	-18	-7	14	3	8	.
COc1cc(C(=O)NC(C)c2ccc3ccccc3c2)cc(Cl)c1O (stereo unspecified)	-8	-5	1	12	14	.

Source: PubChem
